# Most compounds without a hit are left out; they make up all but 3.1% or so of the library.
# rRNA inh HTS – reduced GFP signal of wild-type E. coli, primary screen, bacterial rRNA inhibitor project, GFP/RFP fluorescence, OD600, single point; hit rate 1.6% among 350,000; AID 720706, 2013; GFP signal change (wild-type ribosome), % (concentration not given with the values); E. coli WT GFP vs humanized-ribosome RFP mutants, 24 h; hits give low values; DMSO median 0, no signal -100;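 active means significant combined selectivity score with lowered wild-type GFP, culture density cut under 30%, mutant RFP and density less affected; inactive means any of these conditions unmet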
# ERAP1 HTS inh – human ERAP1 aminopeptidase inhibitors, primary screen, biochemical, single point, plate reader | inhibition, % at 10.7 µM | AID 652197, 2013 | recombinant ERAP1, Leu-AMC fluorescence, 60 min | hit rate 0.15% among 340,000 | Endoplasmic reticulum aminopeptidase 1 (Homo sapiens), Q9NZ08;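 active means mean replicate inhibition of at least 30%, or all replicates individually reaching that 30% level; inactive means mean below 30% and not every replicate reaching it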;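 further: 0% = neutral control wells and 100% = L-leucinethiol positive control wells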
# SIRT5 block – SIRT5 desuccinylase inhibitors, primary screen, biochemical, fluorescence imaging, single point, set 5 | AID 652115, 2013 | inhibition, % at 15 µM | Purified SirT5, succinyl-peptide AMC, trypsin-coupled fluorescence | NAD-dependent protein deacylase sirtuin-5, mitochondrial (Homo sapiens), Q9NXA8 | hit rate 1.1% among 330,000; in the data active means inhibition above about 15%
# Target sequence (Q9NXA8 whole entry, looked up): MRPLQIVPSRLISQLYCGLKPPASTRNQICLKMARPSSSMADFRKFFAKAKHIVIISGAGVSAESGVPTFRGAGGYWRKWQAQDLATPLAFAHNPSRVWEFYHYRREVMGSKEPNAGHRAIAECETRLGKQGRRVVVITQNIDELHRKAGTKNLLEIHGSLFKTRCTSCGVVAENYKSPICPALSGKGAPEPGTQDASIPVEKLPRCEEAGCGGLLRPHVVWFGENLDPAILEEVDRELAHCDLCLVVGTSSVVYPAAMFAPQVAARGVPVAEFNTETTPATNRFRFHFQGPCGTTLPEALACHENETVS
# CFTR F508del cor – F508del CFTR correction, initial screen, CFBE line, single point; CFBE cells, YFP halide quenching; stimulated with forskolin plus potentiator P3; % fluorescence drop versus neutral controls; AID 720511, 2013; hit rate 0.36% among 350,000; activity (quench increase), % at 7.58 µM;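 active means mean added fluorescence quench of at least 8% versus neutral control, with both replicates also reaching 8%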;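 further: cells transiently co-express mutant CFTR-F508del with the halide-sensitive YFP; corrector assay measuring rescue of mutant channel to the surface after 24 h compound exposure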
# S100A4 inh HTS – inhibitors of S100A4-myosin IIA peptide binding, primary screen, biochemical, fluorescence polarization, TAMRA-MyoIIA peptide. Protein S100-A4 (Homo sapiens), P26447. inhibition, % at 10.7 µM. hit rate 0.14% among 360,000;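 active means mean inhibition of at least 70% across replicates, with every replicate also reaching that level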
# Target sequence (P26447 whole entry, looked up): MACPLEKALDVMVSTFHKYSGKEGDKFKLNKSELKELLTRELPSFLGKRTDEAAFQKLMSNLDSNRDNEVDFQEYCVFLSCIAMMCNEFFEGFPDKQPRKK
#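 Test system – S100A4 monomer (human) · Compound – single-point compound testing · Schedule – 5 min incubation before reading · Probe or stimulus – TAMRA-labelled myosin IIA heavy-chain peptide probe, 5 nM · Benchmarks – neutral control DMSO, positive control TFP · Medium – Calcium-containing HEPES buffer, pH 7.2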
# * hit, by the source's call; ? = inconclusive; nt = no result shown; ! = a repeat was not active.
SMILES,rRNA inh HTS,ERAP1 HTS inh,SIRT5 block,CFTR F508del cor,S100A4 inh HTS
CN1CCC/C1=C1/C(=O)N(c2ccccc2)N=C1NC(=O)Nc1cccc(Cl)c1,-31*,-2,1,3,4
O=C(NCCN=C1NS(=O)(=O)c2ccccc21)c1ccco1,15,-2,20*,-1,?
COc1ccc(C)cc1NC(=O)CCNC(=O)Cn1cnc2ccccc2c1=O,8,-1,18*,0,-22
Cc1ccc2c(c1)C(c1ccc(F)cc1)N(C(=O)c1ccccc1Br)CC(=O)N2 (stereo not given),-26*,0,-3,-2,-4
COc1ccc(NC(=O)Nc2ccc3c(c2)C(=O)N([C@@H](C)CO)C[C@@H](C)[C@H](CN(C)S(=O)(=O)c2ccc(Cl)cc2)OCCCC[C@@H](C)O3)cc1,8,2,-2,1,8
O=[N+]([O-])c1ccc(O)c(C2=NNC(c3ccccc3F)C2)c1 (stereo not given),-54*,3,-2,3,-3
COc1ccccc1C(=O)Nc1ccc2c(c1)OC[C@@H](C)NC[C@@H](C)[C@@H](OC)CN(C)C2=O,2,3,-1,-1,2
C/C=C/c1cnc2c(c1)C(=O)N([C@@H](C)CO)C[C@H](C)[C@@H](CN(C)C(=O)Nc1ccc(C(F)(F)F)cc1)O2,-6,-2,0,0,-17
Cc1ccc(C)c(S(=O)(=O)Nc2ccccc2C(=O)Nc2ccc(S(=O)(=O)Nc3ncccn3)cc2)c1,-31*,-6,19*,nt,-12
Cc1ccc(SCc2c(C(=O)N/N=C/c3ccccc3)nnn2-c2nonc2N)cc1,-16*,4,1,-2,2
Cc1cc(=O)c2ccccc2n1Cc1ccccc1,-22*,1,-2,1,-4
OCCN(CC#CC(O)(c1ccccc1)C1CCCCC1)CCO (stereo not given),-2,0,6,0,-4
COc1ccc(Nc2nc(C(=O)N3CCc4cc(OC)c(OC)cc4C3)cs2)cc1,-39*,1,-6,2,-10
Cc1ccc(-c2ccc(C3[C@@H]4CN(S(=O)(=O)c5cccc(C)c5)C[C@H]3N4)cc2)cc1 (stereo not given in full),nt,nt,28*,-4,11
CC(C)c1ccc(NC(=O)C[C@H]2CC[C@H]3[C@@H](COc4ccc(NC(=O)Nc5ccc(F)c(F)c5)cc4C(=O)N3C)O2)cc1,nt,1,-2,-4,0
COCCn1c(N)c(N(Cc2ccccc2)C(=O)c2ccc3ccccc3c2)c(=O)[nH]c1=O,4,11,14,0,0
O=C(CC1CC1)N[C@H]1CC[C@@H](CCNS(=O)(=O)c2ccc(F)cc2)O[C@H]1CO,3,-1,12,-2,-6
C[C@@H]1CCCCO[C@@H](CN(C)C(=O)Nc2ccc3c(c2)OCO3)[C@@H](C)CN([C@H](C)CO)C(=O)c2cc(NC(=O)Nc3ccccc3)ccc2O1,6,1,-2,1,38
COCC#Cc1ccc2c(c1)O[C@H](CN(C)C(=O)Nc1ccccc1F)[C@H](C)CN([C@H](C)CO)S2(=O)=O,0,5,0,1,-7
O=C(Nc1ccc(OC(F)(F)F)cc1)N1CCN(c2ccnc3cc(Cl)ccc23)CC1,-29*,1,0,4,-20
N#Cc1c2n(c3c(=O)n(Cc4ccccc4)cnc13)CCCC2,-25*,2,0,0,-2
O=C(COC(=O)c1n[nH]c(=O)c2ccccc12)Nc1ccccc1,3,0,19*,-1,-1
COc1ccc(Cl)cc1NC(=O)C1CC(c2c(F)cccc2Cl)=NO1 (stereo not given),-30*,1,1,1,1
Cc1cccc(S(=O)(=O)N(C)C[C@H]2OCc3cnnn3CCCC(=O)N([C@H](C)CO)C[C@@H]2C)c1,2,1,21*!,5,14
COc1ccc(Cl)cc1NC(=O)CN(C)C(=O)c1sccc1-c1ccccc1,-33*,-1,-1,1,-2
SMILES,rRNA inh HTS,ERAP1 HTS inh,SIRT5 block,CFTR F508del cor,S100A4 inh HTS
Cc1cccc(-c2ccc([C@@H]3[C@@H](CO)N4CCCCN(S(=O)(=O)c5cccc(C)c5)C[C@H]34)cc2)c1,-29,0,8,2,4
O=S(=O)(c1cccs1)N1CCCCN2[C@H](CO)[C@H](c3ccc(C4=CCCCC4)cc3)[C@H]2C1,nt,3,20*,-1,-5
COCC(=O)N(C)C[C@@H]1Oc2cc(C#CC3CCCC3)ccc2S(=O)(=O)N([C@@H](C)CO)C[C@@H]1C,-2,nt,nt,-1,nt
NS(=O)(=O)c1ccc(S(=O)(=O)N(CCc2ccccc2)Cc2ccccn2)cc1,2,-1,-7,8.4*,-1
CCN(CC)c1ccc2c(cc1=O)[C@@H](NC)CCc1cc(OC)c(OC)c(OC)c1-2,-2,5,-2,9.5*,-7
COc1cccc(-c2ccc3c(c2)O[C@@H](CN(C)C)[C@@H](C)CN([C@H](C)CO)S3(=O)=O)c1,2,3,-3,-1,6
C[C@@H](NC(=O)C[C@H]1CC[C@@H](NC(=O)CN2CCOCC2)[C@@H](CO)O1)c1ccccc1,-2,0,17*,-2,5
S=C(NCc1ccccn1)NN=Cc1ccccn1,-19*,1,1,5,2
O=C(N/N=C/c1ccc2c(c1)OCO2)c1ccc2c(c1)OCO2,-3,0,1,1,-8
O=C(COC(=O)/C=C/c1ccc(S(=O)(=O)N2CCOCC2)cc1)NCc1ccccc1,8,0,0,-1,-1
N=c1c(C(=O)NC2CCCCC2)cc2c(=O)n3ccccc3nc2n1CC1CCCO1 (stereo not given),2,103*,-105,-1,-3
COc1ccc(N2CCN(C(=O)c3ccccc3)CC2)c([N+](=O)[O-])c1,-23*,2,-1,-1,4
CC(C(=O)NC1C=CS(=O)(=O)C1)N1C(=O)/C(=C/c2cccc(Cl)c2)SC1=S (stereo not given),-28*,-1,0,1,1
COCC(=O)N1[C@H](C#N)[C@@H](c2ccccc2-c2cccc(F)c2)[C@@H]1CO,3,3,4,1,4
O=C(CN1CCOCC1)N[C@H]1CC[C@@H](CCNC(=O)Nc2cc(F)ccc2F)O[C@@H]1CO,2,1,-1,1,-3
Cc1ccc2[nH]c(C(=O)N3CCN(C=O)CC3)cc2c1,0,0,16*,3,2
Cc1ccc(NC(=S)N/N=C2/CCCCc3ccccc32)cc1,-4,-8,1,-3,1
C[C@@H]1CN([C@@H](C)CO)C(=O)Cc2cc(NC(=O)C3CCCCC3)ccc2O[C@H]1CN(C)S(=O)(=O)c1cccs1,-3,-1,3,1,1
CCC(=O)Nc1ccc2c(c1)C(=O)N(C)C[C@H](OC)[C@H](C)CN(CC1CC1)[C@@H](C)CO2,1,-1,-1,-3,-2
CCOc1cccc(=O)c2c(C)n(-c3ccc(C(=O)O)cc3)c(C)c12,13,2,29*,-1,-1
